Experimental findings from PubChem BioAssay AID651628 (The Scripps Research Institute Molecular Screening Center, 2012) are described below.

Calls of active or inactive are those of the source.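 The calls were made as follows: active = at least one off-target enzyme showing weaker fluorescent probe labeling in any proteome panel; inactive = no off-target enzyme affected in any panel.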

The test system of this test is Soluble Proteome. The experiment in a line: anti-target inhibition in MCF7 proteome, late-stage follow-up, selectivity assay for PAD4 inhibitor project, cell lysate, gel-based fluorescence, soluble and membrane fractions (AID 651628). Conditions: CA-Rh gel-based ABPP, anti-target count, at 50 µM, active compounds read high. In a few lines: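 Buffer or medium: DPBS; System: MCF7 soluble or membrane proteome; Quantity: proteome protein concentration of 1 mg/ml; Also added: CA-Rh probe, 10 µM; Times: compound pre-incubation 1 h, then probe labelling 1 h, both 25 °C; Control set: DMSO-only reference; Signal: SDS-PAGE separation with in-gel fluorescence scanning of labelled bands.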
Turning to `COC1=CC(=O)c2nc(C#N)ccc2C1=O`, the number of anti-targets was > 5 (active).

Regarding `O=C1C=C(Br)C(=O)c2ncccc21`, the number of anti-targets is > 5 (active).

As to `NC1=CC(=O)c2ccc(-c3ccccn3)nc2C1=O`, the number of anti-targets was 0 (inactive).

`COC(=O)c1nc(C(=O)OC)c(NC(C)=O)c(-c2ccccc2Br)c1C`: the number of anti-targets is 0 (inactive).

Regarding `COC1=C(Br)C(=O)c2nc(-c3ccccn3)ccc2C1=O`, the number of anti-targets is > 5 (active).

Regarding `COC1=C(N)C(=O)c2ncccc2C1=O`, the number of anti-targets was 0 (inactive).

In the case of `COC1=C(Br)C(=O)c2ncccc2C1=O`, the number of anti-targets is > 5 (active).

As to `NC1=CC(=O)c2cccnc2C1=O`, the number of anti-targets was 0 (inactive).

On to `O=C1C(O)=C(O)C(=O)c2ncccc21`, for which the number of anti-targets was 3 (active).

With `NC1=CC(=O)c2ccc(-c3cccc(C(=O)O)n3)nc2C1=O`, the number of anti-targets is 0 (inactive).

For `COC(=O)c1cccc(-c2ccc3c(n2)C(=O)C(Br)=CC3=O)n1`, the number of anti-targets was 0 (inactive).

Consider `COC1=C(N)C(=O)c2nc(-c3nc(C(=O)O)c(C)c(-c4ccc(OC)c(OC)c4O)c3N)ccc2C1=O`, for which the number of anti-targets is 0 (inactive).

As for `COC1=C(I)C(=O)c2nc(C#N)ccc2C1=O`, the number of anti-targets is > 5 (active).

Turning to `COC(=O)c1cccc(-c2ccc3c(n2)C(=O)C(N)=CC3=O)n1`, the number of anti-targets is 0 (inactive).
